Screening data deposited in PubChem BioAssay by several laboratories.
DTT redox prof – compounds producing H2O2 with reducing agent – biochemical, NIH compound library profiling, artefact control for MLSCN library redox annotation, primary screen; activation, % at 10 µM; hit rate 0.03% among 200,000; DTT-dependent redox cycling H2O2, phenol red/HRP absorbance; 100% = 100 µM peroxide control, 0% = buffer; AID 878;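 active means activation of at least 50% relative to the plate's high and low controls in the primary single-dose screen; inactive means activation below 50%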;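 further: compound incubated with DTT at 0.8 mM final as the reducing agent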
p97 ATPase inh – blocks human p97 ATPase activity. AID 1481. P55072. recombinant p97 ATPase, Kinase-Glo ATP luminescence, 3 h. hit rate 0.42% among 220,000. inhibition, % at 8 µM; in the data active means inhibition above about 15%
KCC2 mod – modulators of human KCC2 chloride dependent transport; KCC2 cells, thallium flux FluoZin-2 fluorescence; Q9H2X9; AID 1456; hit rate 2.2% among 190,000; B-score of Tl+ flux slope (higher = more flux/activation; lower = inhibition) at 10 µM;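 active means thallium flux slope and its plate-corrected score both differing from the plate sample mean at a set confidence after two filtering rounds, in either direction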;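 further: slope of fluorescence scaled to starting intensity during 10 to 20 s after thallium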
ROMK mod – modulators of human ROMK potassium channel | hit rate 2% among 130,000 | B-score at 10 µM | P48048 | Tet-inducible ROMK, thallium flux fluorescence; actives lie on both sides;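 active means signal ratio slope over the read window, or its plate-corrected B-score, at least 3 SD from the plate mean, either direction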;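 further: B-score of the F/F0 ratio slope over 7 to 12 s after thallium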
PKD1 inh – PKD1 (human) kinase inhibition; inhibition, % (no concentration beside the values); hit rate 0.056% among 200,000; AID 797; Q15139; PKD1 kinase fluorescence polarization assay; in the data active means inhibition above about 50%
MDM2 E3 inh – Mdm2 E3 ligase (human) inhibition | Q00987 | AID 1230 | signal enhancement, % at 5 µM | cell-based MDM2 ubiquitination luciferase reporter, 2 h; 0 = plate control, 100 = twice control, blank-subtracted | hit rate 0.11% among 210,000;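 active means signal enhancement of 30% or more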;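 further: luminescence tracks abundance of the self-degrading MDM2-luciferase fusion protein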
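Assay system: stable mammalian line carrying autodegrading MDM2–luciferase fusion reporter; Input: 2000 cells in each well; Compound dosing: single-point 5 µM; Schedule: 2 h compound exposure at 37 °C; Signal: SteadyLite luciferase luminescence after 15 min room-temperature reagent incubation; Evaluation: % luminescence enhancement versus blank-corrected plate control mean; Benchmarks: plate controls and plate blanks.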
ROMK retest – human ROMK channel modulation, retest confirmation | ROMK thallium flux, fluorescence ratio; hits give low values | normalized thallium flux (F/F0 slope) at 10 µM | hit rate 54% among 3,000 | shares compounds with ROMK mod;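 active means Flux at 10 µM at least 3 SD below or above vehicle control mean in one or both replicates; inconclusive means no clear call, values can overlap the other calls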
Hits are given with their value. The list is not random: actives were taken first. Their share in the collection is about 3.4%.

O=c1oc2ccc3ccccc3c2cc1-c1nnc(-c2cccs2)o1 was read as DTT redox prof inactive, p97 ATPase inh inactive, KCC2 mod inactive, ROMK mod -3, PKD1 inh inactive, MDM2 E3 inh inactive and ROMK retest inconclusive.
`C=CCc1cccc2cc(C(=O)NC(C)(C)C)c(=O)oc12` gave DTT redox prof inactive, p97 ATPase inh inactive, KCC2 mod inactive, ROMK mod 7.42, PKD1 inh inactive, MDM2 E3 inh inactive and ROMK retest inactive.
Screening O=C(NCc1ccco1)c1cccn2c(=O)c3cc4ccccc4cc3nc12 returned DTT redox prof inactive, p97 ATPase inh inactive, KCC2 mod inactive, ROMK mod inactive, PKD1 inh inactive and MDM2 E3 inh inactive.
For COc1cc(C=C2C(=O)c3ccccc3C2=O)ccc1O the results were p97 ATPase inh inactive and MDM2 E3 inh inactive.
`CCOC(=O)c1c(COc2ccccc2)oc2ccc(O)cc12` gave DTT redox prof inactive, p97 ATPase inh inactive, PKD1 inh inactive and MDM2 E3 inh inactive.
For COc1ccccc1C/C(N)=N/OC(=O)c1ccc2c(c1)OCO2 the results were DTT redox prof inactive, p97 ATPase inh inactive, ROMK mod -3.1, PKD1 inh inactive, MDM2 E3 inh inactive and ROMK retest inactive.
Screening COc1ccc(CCNC(=O)CCCCCn2c(SCC(N)=O)nc3cc4c(cc3c2=O)OCO4)cc1OC returned DTT redox prof inactive, p97 ATPase inh inactive, KCC2 mod inactive, ROMK mod inactive, PKD1 inh inactive and MDM2 E3 inh inactive.
Screening O=C(Nc1ccccc1)c1nnsc1S(=O)c1ccc(Cl)cc1 (stereo not given) returned DTT redox prof inactive, p97 ATPase inh inactive, KCC2 mod inactive, PKD1 inh inactive and MDM2 E3 inh inactive.
Screening COc1cc2c(cc1OC)CN(CCC(=O)c1ccc(Br)cc1)CC2 returned DTT redox prof inactive, p97 ATPase inh inactive, KCC2 mod inactive, ROMK mod -4, PKD1 inh inactive, MDM2 E3 inh inactive and ROMK retest inconclusive.
`Cc1ccc(/C(=N\O)c2oc3c(C)c4oc(=O)cc(C)c4cc3c2C)cc1` gave DTT redox prof inactive, p97 ATPase inh inactive, KCC2 mod inactive, ROMK mod 2.9, PKD1 inh inactive, MDM2 E3 inh inactive and ROMK retest 0.11.
Screening OC(CNC1Cc2ccccc2C1)COc1ccc(Cl)cc1 (stereo not given) returned p97 ATPase inh inactive, KCC2 mod inactive, ROMK mod -5.3, MDM2 E3 inh inactive and ROMK retest 0.049.
Screening S=c1[nH]nc(-c2ccco2)n1/N=C/c1ccc(Cl)c(Cl)c1 returned DTT redox prof inactive, p97 ATPase inh inactive, KCC2 mod inactive, PKD1 inh inactive and MDM2 E3 inh inactive.
For N#CC1=C(N)C(C#N)(C#N)C(c2cccnc2)C2CCCC=C12 (stereo not given) the results were DTT redox prof inactive, p97 ATPase inh inactive, KCC2 mod inactive, PKD1 inh inactive and MDM2 E3 inh inactive.
`Cc1c(CCOC(=O)CC23CC4CC(CC(C4)C2)C3)sc[n+]1CC(=O)c1ccccc1` gave DTT redox prof inactive, p97 ATPase inh inactive, KCC2 mod inactive, ROMK mod -6.1, PKD1 inh inactive, MDM2 E3 inh inactive and ROMK retest 0.047.
Screening CCC1CCCCN1C(=O)CSc1nc2ccsc2c(=O)n1Cc1ccccc1 (stereo not given) returned DTT redox prof inactive, p97 ATPase inh inactive, KCC2 mod inactive, ROMK mod -3.1, PKD1 inh inactive, MDM2 E3 inh inactive and ROMK retest 0.059.
`Cc1ccn2c(-c3csc(NCc4ccccc4)n3)c(C)nc2c1` gave DTT redox prof inactive, p97 ATPase inh inactive, KCC2 mod inactive, ROMK mod -4.68, PKD1 inh inactive, MDM2 E3 inh inactive and ROMK retest 0.06.
For Cn1nc(OCCOc2ccccc2)ccc1=O the results were DTT redox prof inactive, p97 ATPase inh inactive, KCC2 mod inactive, ROMK mod inactive, PKD1 inh inactive and MDM2 E3 inh inactive.
O=S(=O)(Nc1ccc(-c2csc(-c3ccccc3)n2)cc1)c1ccc(F)cc1 was read as DTT redox prof inactive, p97 ATPase inh inactive, PKD1 inh inactive and MDM2 E3 inh inactive.
For COc1ccc(/C=C(\C#N)C(=O)Nc2cccnc2)cc1 the results were DTT redox prof inactive, p97 ATPase inh inactive, KCC2 mod inactive, ROMK mod inactive, PKD1 inh inactive and MDM2 E3 inh inactive.
For COC(=O)c1ccccc1-c1ccc(/C=N/Nc2nc(N3CCCC3)nc(N3CCCC3)n2)o1 the results were p97 ATPase inh inactive, KCC2 mod inactive, MDM2 E3 inh inactive and ROMK retest inconclusive.
Screening COc1ccc(-n2c(=S)[nH]c3cc(C(=O)O)ccc3c2=O)cc1 returned DTT redox prof inactive, p97 ATPase inh inactive, KCC2 mod inactive, ROMK mod inactive, PKD1 inh inactive and MDM2 E3 inh inactive.
For C#Cc1ccc([C@H]2C=C(C(=O)N3CCN(Cc4ccccc4)CC3)O[C@@H](OCC)[C@@H]2CCCO)cc1 the results were DTT redox prof inactive, p97 ATPase inh inactive, KCC2 mod inactive and PKD1 inh inactive.
COC(=O)c1cc(NC(=O)c2ccccc2)c(=O)oc1C/C=N\OCc1ccc(Cl)cc1Cl was read as DTT redox prof inactive, p97 ATPase inh inactive, KCC2 mod inactive, ROMK mod -2.8, PKD1 inh inactive, MDM2 E3 inh inactive and ROMK retest 0.065.
Screening N#C/C(=C\c1cccs1)C(=O)NCC1CCCO1 (stereo not given) returned DTT redox prof inactive, p97 ATPase inh inactive, KCC2 mod inactive, PKD1 inh inactive and MDM2 E3 inh inactive.
Screening CN(C)CC/C=C1\c2cc(F)ccc2CSc2ccccc21 returned DTT redox prof inactive, p97 ATPase inh inactive, KCC2 mod inactive, ROMK mod -3.2, PKD1 inh inactive, MDM2 E3 inh inactive and ROMK retest 0.061.
Screening CC1CCCC(C)N1C(=O)c1ccccc1Nc1ccc(SC(F)F)cc1 (stereo not given) returned DTT redox prof inactive, p97 ATPase inh inactive, KCC2 mod inactive, PKD1 inh inactive and MDM2 E3 inh inactive.
Screening CCOC(=O)c1nn(-c2ccc(C)cc2)c(=O)c2c(N)scc12 returned DTT redox prof inactive, p97 ATPase inh inactive, KCC2 mod inactive, PKD1 inh inactive, MDM2 E3 inh inactive and ROMK retest inactive.
`c1ccc2c(-c3[nH]ncc3CNCCCn3ncc4ccccc43)cccc2c1` gave DTT redox prof inactive, p97 ATPase inh inactive, KCC2 mod inactive, ROMK mod -1.8, PKD1 inh inactive, MDM2 E3 inh inactive and ROMK retest inconclusive.
Screening CC(C)c1nc2n[nH]c(N)c2c2c1CCC2 returned DTT redox prof inactive, p97 ATPase inh inactive, ROMK mod inactive, PKD1 inh inactive and MDM2 E3 inh inactive.
